# Compounds with a hit are over-represented: about 1.8% of the library has one in this group of screens.
# LEDGF integ inh = blockers of LEDGF/p75-dependent integrase strand transfer – biochemical, TR-FRET, high throughput, primary screen | HIV-1 integrase (with human LEDGF/p75) | actives 0.64% (n = 370,000) | TR-FRET IN-LEDGF/p75 DNA integration, Eu/Cy5 | inhibition, % at 3.7 µM;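 active means inhibition above the screen-wide mean plus 3 SD, cut at about 13% in these data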;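 further: signal is the Cy5 over europium emission ratio at 671 and 618 nm; 0% = plate median of compound wells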
# MBD2 inh = inhibitors of MBD2 binding to methylated DNA, primary screen, biochemical, TR-FRET, DNA-binding domain, human; AID 686964, 2013; MBD2 binding to methylated oligonucleotide; inhibition, % at 4.4 µM; Methyl-CpG-binding domain protein 2 (Homo sapiens), Q9UBB5; actives 0.31% (n = 370,000); in the data active means inhibition above about 13%
# Target sequence (Q9UBB5 whole entry, looked up, the tested form may be a part): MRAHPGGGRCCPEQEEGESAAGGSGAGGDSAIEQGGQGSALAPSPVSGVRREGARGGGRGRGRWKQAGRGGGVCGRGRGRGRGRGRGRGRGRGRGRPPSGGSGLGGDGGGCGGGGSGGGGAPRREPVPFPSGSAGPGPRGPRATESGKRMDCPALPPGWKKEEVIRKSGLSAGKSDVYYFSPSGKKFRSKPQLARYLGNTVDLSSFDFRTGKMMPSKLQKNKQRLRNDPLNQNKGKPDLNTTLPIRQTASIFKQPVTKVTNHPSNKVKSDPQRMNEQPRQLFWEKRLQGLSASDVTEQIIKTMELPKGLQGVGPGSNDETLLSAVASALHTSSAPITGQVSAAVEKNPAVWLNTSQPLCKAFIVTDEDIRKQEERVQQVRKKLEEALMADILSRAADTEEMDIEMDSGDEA
# UHRF1 MBD2 ctr = UHRF1 methylated DNA binding inhibitors, primary screen, counter-screen for MBD2 inhibitor project, biochemical, TR-FRET, human UHRF1, single concentration; AID 687016, 2013; UHRF1 binding to methylated oligo; inhibition, % at 4.4 µM; actives 0.75% (n = 370,000); E3 ubiquitin-protein ligase UHRF1 (Homo sapiens), Q96T88; in the data active means inhibition above about 21%;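 further: UHRF1 SRA domain binding a hemimethylated CpG hairpin DNA probe; 0% = median of test compound wells and 100% = reference inhibitor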
# TDP2 inh = human TDP2 enzyme inhibitors, primary screen, biochemical, epi absorbance, recombinant enzyme | Tyrosyl-DNA phosphodiesterase 2 (Homo sapiens), O95551 | T5PNP hydrolysis, p-nitrophenol absorbance 415 nm | inhibition, % at 12.8 µM | actives 0.34% (n = 370,000) | AID 720702, 2013;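 active means inhibition above the mean of all tested compounds plus 3 SD, set per campaign, cut at about 25% in these data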;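 further: 0% = DMSO with enzyme and 100% = buffer with substrate but no TDP2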
#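 Read-out basis: percent inhibition. System: recombinant human TDP2. Buffer or medium: Mg2+-containing Tris-HCl buffer, pH 7.5. Repeats: single replicate. Timing: reaction 2 h, 37 °C. Benchmarks: high control without enzyme, low control DMSO plus TDP2. Probe or stimulus: 5 mM T5PNP. Doses: 12.8 µM only. Measured by: epi absorbance of p-nitrophenol freed from T5PNP by hydrolysis.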
# NSD2 inh = NSD2 histone methyltransferase inhibitors, primary screen, biochemical, AlphaScreen, single concentration, set 2. inhibition, % at 12.5 µM. NSD2 peptide methylation, 120 min. Histone-lysine N-methyltransferase NSD2 (Homo sapiens), O96028. AID 743445, 2014. actives 0.54% (n = 310,000); in the data active means inhibition above about 50%
# Casp6 inh = human caspase-6 inhibitors, primary screen, biochemical, VEID-R110 fluorescence, single point, set 2; P55212; purified caspase-6, Z-VEID-R110 cleavage fluorescence; inhibition, % at 12.5 µM; actives 0.53% (n = 350,000); AID 686996, 2013;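 active means mean inhibition across replicates at least about 35%, with every replicate also reaching that limit, limit read from the data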;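 further: 0% = median of neutral control wells and 100% = no fluorescence left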
# Target sequence (P55212 24-179 limits assumed): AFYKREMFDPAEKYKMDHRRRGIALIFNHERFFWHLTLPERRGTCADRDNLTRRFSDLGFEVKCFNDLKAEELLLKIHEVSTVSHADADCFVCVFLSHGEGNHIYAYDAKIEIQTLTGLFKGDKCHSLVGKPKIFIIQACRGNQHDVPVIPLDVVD
# Target sequence (P55212 194-293 limits assumed): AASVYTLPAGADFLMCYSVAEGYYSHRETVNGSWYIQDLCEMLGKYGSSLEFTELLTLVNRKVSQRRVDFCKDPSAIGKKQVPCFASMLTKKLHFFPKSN
# UHRF1 DNA bind = UHRF1 methylated DNA binding inhibitors, counter-screen for MBD2 inhibitor project, biochemical, TR-FRET, human UHRF1; shares compounds with MBD2 inh; UHRF1 binding to methylated oligonucleotide; inhibition, % at 4.4 µM; actives 25% (n = 1,000); AID 720530, 2013; in the data active means inhibition above about 21%;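 further: UHRF1 SRA domain binding a labeled hemimethylated CpG hairpin DNA; 0% = vehicle only and 100% = reference inhibitor with vehicle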
# MBD2 confirm = inhibitors of MBD2 binding to methylated DNA, confirmation, biochemical, TR-FRET, DNA-binding domain, human; inhibition, % at 4.4 µM; AID 720531, 2013; actives 26% (n = 1,000); TR-FRET MBD2-DBD binding to methylated oligonucleotide; shares compounds with MBD2 inh
# TDP2 inh conf = human TDP2 enzyme inhibitors, retest, confirmation, biochemical, epi absorbance, recombinant enzyme | shares compounds with TDP2 inh | absorbance read-out | inhibition, % at 12.8 µM | actives 22% (n = 1,100) | AID 743263, 2014; in the data active means inhibition above about 25%;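 further: 0% = vehicle with enzyme and 100% = no enzyme buffer only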
# IN multimer up = HIV-1 IN multimer formation enhancers, counter-screen for LEDGF/p75 integration inhibitor project, biochemical, TR-FRET. TR-FRET HIV-1 integrase multimerization. actives 17% (n = 2,000). activation, % at 7.7 µM. shares compounds with LEDGF integ inh; in the data active means activation above about 8.9%
# TRFRET interf = TR-FRET optical interference artefacts, confirmation, artefact control for LEDGF/p75-dependent integration inhibitor project, biochemical, HIV-1 IN multimerization; inhibition, % at 7.7 µM; shares compounds with LEDGF integ inh; TR-FRET optical interference counterscreen; 2,000 tested, under 10 active; AID 1053135, 2014;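 active means inhibition above the mean over all tested compounds plus 3 SD, which no compound reached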;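 further: 0% = integrase with antibodies and DMSO and 100% = antibodies without integrase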
# IN-LEDGF confirm = inhibitors of HIV-1 IN-LEDGF/p75 DNA integration, confirmation, biochemical, TR-FRET. shares compounds with LEDGF integ inh. TR-FRET LEDGF/p75-dependent HIV-1 integration. inhibition, % at 3.7 µM. actives 36% (n = 2,000)
# Alpha artifact = AlphaScreen signal interference with preloaded methylated product, dose response, artefact control for NSD2 inhibitor project, biochemical, cherry-picked samples. shares compounds with NSD2 inh. AlphaScreen artifact counterscreen, preloaded methylated H4 peptide. AC35, µM (highest dose often 10 µM), inactives show top-dose activity change, negative = signal loss. actives 9.4% (n = 1,500). AID 1053174, 2014; call rule not given here
# * = called active by the depositor; . = no result given. Unless noted, no stated cut-off is given here; in the data, active means inhibition above about 14%; inactive means the rest.
SMILES,LEDGF integ inh,MBD2 inh,UHRF1 MBD2 ctr,TDP2 inh,NSD2 inh,Casp6 inh,UHRF1 DNA bind,MBD2 confirm,TDP2 inh conf,IN multimer up,TRFRET interf,IN-LEDGF confirm,others
CCCN1[C@@H]2Cn3c(ccc(-c4ccccc4)c3=O)[C@H]1[C@@H](C(=O)OC)[C@@H]2CO,.,.,.,.,.,0,.,.,.,.,.,.,
COC(=O)C1=C(c2ccc(-c3ccccc3)c(F)c2)C[C@@H]2CC[C@H]1N2C(=O)NCCOc1ccc(OC)cc1,15*,-7,7,-22,.,2,.,.,.,-2,8,-6,
CN(C)c1ccc(/C=C2/C(=O)NC(=O)N(Cc3ccco3)C2=O)cc1,66*,15*,68*,15,34,81*,25*,11,.,2,-12,14*,
O=[N+]([O-])c1cccc(O)c1,-4,1,-1,0,.,-2,.,.,.,.,.,.,
COc1cc2c(cc1OC)-c1c3c(cc4c1[C@@H](C2)N(C)CC4)OCO3,16*,46*,50*,56*,.,48*,30*,20*,52*,5,-17,8,
CCN1[C@@H]2Cn3c(ccc(-c4ccc(OC)cc4)c3=O)[C@H]1[C@@H](C(=O)OC)[C@@H]2CO,.,.,.,.,.,-2,.,.,.,.,.,.,
COC(=O)C1=C(c2ccc(F)cc2OCc2ccccc2)C[C@@H]2CC[C@H]1N2C(=O)NCCc1ccc(F)cc1,4,1,2,-2,.,-7,.,.,.,.,.,.,
CC(C)N1C(=O)/C(=C/C=C/c2ccco2)C(=O)N(Cc2ccco2)C1=O,69*,19*,50*,2,107*,.,19,11,.,-1,3,51*,Alpha artifact=8.5µM*
O=C1NC(=S)N(c2ccccc2)C(=O)/C1=C/c1ccco1,54*,58*,91*,7,.,95*,100*,89*,.,14*,-49,73*,
O=C1NC(=O)N(c2ccc3c(c2)OCO3)C(=O)/C1=C/c1ccc(N2CCCCC2)o1,0,-14,-23,14,5,.,.,.,.,.,.,.,
COC(=O)[C@H]1[C@H](CO)[C@H]2Cn3c(ccc(-c4cccc(C(=O)N(C)C)c4)c3=O)[C@@H]1N2CC1CC1,.,.,.,.,.,0,.,.,.,.,.,.,
CCN(CC)c1ccc(N=Cc2c(O)n(-c3ccccc3)c(=O)[nH]c2=O)cc1,12,-4,3,1,24,-1,.,.,.,.,.,.,
CC[n+]1c(-c2ccccc2)c2cc(N)ccc2c2ccc(N)cc21,42*,70*,72*,34*,178*,99*,77*,80*,22,7,-33,70*,
COc1ccc(C(O)(c2cncnc2)C2CC2)cc1 (stereo not drawn),.,.,.,.,.,0,.,.,.,.,.,.,
O=C(COc1ccccc1)NCCc1cnc[nH]1,-1,1,0,10,-3,-7,.,.,.,.,.,.,
Cc1ccc(S(=O)(=O)NCCC(=O)Nc2ccc(Cl)cc2C(=O)c2ccccc2)cc1,28*,-2,0,1,2,.,.,.,.,1,-6,-2,
O=C1NC(=O)N(CCc2ccc(F)cc2)C(=O)/C1=C/c1ccco1,80*,74*,97*,14,.,83*,23*,16*,.,8,-31,16*,
CCOCCCn1c(N)c(C(=O)Nc2sc3c(c2C(=O)OC)CCCC3)c2nc3ccccc3nc21,31*,14*,14,70*,4,.,6,2,1,2,-10,-2,
COc1ccc(CN2Cc3cc(-c4ccc(OC)cc4)ccc3-n3nncc3C2)cc1,17*,3,1,-3,.,2,.,.,.,1,-4,-3,
CCc1ccccc1NC(=O)CNC1CCCCC1,-3,2,2,7,0,-2,.,.,.,.,.,.,
COc1cc(C(c2c(C)[nH]n(-c3ccccc3)c2=O)c2c(C)[nH]n(-c3ccccc3)c2=O)cc(OC)c1OC,43*,14*,18,90*,17,21,3,2,56*,3,-12,5,
N#Cc1cccc(-c2ccc([C@@H]3[C@@H](CO)N4CCCCN(C(=O)Cc5ccncc5)C[C@H]34)cc2)c1,.,.,.,.,.,0,.,.,.,.,.,.,
CC=Cc1ccc2n(c1=O)C[C@@H]1[C@@H](CO)[C@H](C(=O)OC)[C@H]2N1C(=O)CC (mixture of isomers),.,.,.,.,.,-1,.,.,.,.,.,.,
O=C1NC(=S)NC(=O)C1=Cc1cccn1-c1ccc(O)cc1,33*,14*,32*,-3,.,88*,41*,24*,.,10*,-50,73*,
CCN(CC)c1ccc(/C=C2/C(=O)NC(=O)N(Cc3ccco3)C2=O)cc1,71*,18*,72*,17,45,.,29*,14*,.,6,-29,30*,

# Screening data: PubChem, several laboratories
